Assay [1] in a line: Antiproliferative activity against human HCT116 cells after 24 hrs by MTT assay. The settings on record: HCT-116, 24 h. The class given is functional, cell-based. An outline of the steps:
(§1)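 MTT proliferation assay on HUVECs and on HepG2, A375, U251, B16 and HCT116 cells. Results reported as IC50.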
Background: Tetrazolium assays rely on reduction of a dye to a coloured formazan, in cell work by metabolically active cells.

The test system of assay [2] is HUVEC. The assay can be described thus: Antimigratory activity in HUVEC assessed as migration into wound area at 0.5 uM after 24 hrs relative to vehicle treated control. The format is functional, Homo sapiens. An outline of the steps: (§2)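 Wound-healing assay. HUVEC monolayers scratched with a pipette, then treated with vehicle or the indicated compound concentrations. Photographs taken at 0 h and 24 h at 50×, and migration rate into the wound calculated. Mean ± SD from three independent experiments.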

In the next assay the test system is HepG2. In words: Antiproliferative activity against human HepG2 cells after 24 hrs by MTT assay. The format is functional, cell-based. The settings on record: HepG2, 24 h. An outline of the steps:
as §1

In assay [3] the test system is HUVEC. In words: Antimigratory activity in HUVEC assessed as migration into wound area at 1 uM after 24 hrs relative to vehicle treated control. The class given is functional, Homo sapiens. An outline of the steps:
as §2

The subject of another assay is A-375. In words: Antiproliferative activity against human A375 cells after 24 hrs by MTT assay. The conditions noted are these: A-375, 24 h. The format is functional, cell-based. An outline of the steps: as §1
For the next assay, the system named is B16. In words: Antiproliferative activity against mouse B16 cells after 24 hrs by MTT assay. The format is functional, cell-based. The settings on record: B16, 24 h. An outline of the steps: as §1
The test system of the next assay is U-251. The assay can be described thus: Antiproliferative activity against human U251 cells after 24 hrs by MTT assay. The format is functional, cell-based. The conditions noted are these: U-251, 24 h. An outline of the steps:
as §1

The test system of assay [4] is HUVEC. In words: Antiproliferative activity against HUVEC after 24 hrs by MTT assay. The format is functional, cell-based. The conditions noted are these: Homo sapiens. An outline of the steps: as §1
For assay [5], the system named is HUVEC. In words: Antiangiogenic activity against HUVEC assessed as inhibition of capillary-like tube formation at 5 uM after 8 hrs by Matrigel assay relative to control. The format is functional. The settings on record: Homo sapiens. An outline of the steps: (§3)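 HUVECs (1 × 10^4 cells) suspended in EBM-2 with vehicle or compound at 1.0 or 5.0 μM and plated on Matrigel. Incubated 8 h at 37 °C. Capillary networks photographed at 100× and quantified. Inhibition of tube-like structure formation expressed relative to vehicle group.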

Assay [6] relates to HUVEC. The assay can be described thus: Antiangiogenic activity against HUVEC assessed as inhibition of capillary-like tube formation at 1 uM after 8 hrs by Matrigel assay relative to control. The class given is functional. The conditions noted are these: Homo sapiens. An outline of the steps: as §3
The species entered for the next assay is Danio rerio. The assay can be described thus: Antiangiogenic activity in Flk-1-GFP transgenic zebrafish embryo after 24 hrs. The format is functional, organism-based. An outline of the steps: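 Zebrafish embryos exposed to compound at 1.25 or 2.5 μM, or to vehicle, for 24 h. Read-out is formation of the subintestinal vessel (SIV) basket-like structure, compared with vehicle-treated embryos.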

For `COc1cc(OC)c(-c2coc3c4c(ccc3c2=O)OC(C)(C)C=C4)cc1OC`, the IC50 was found to be 2.36 µM in assay [1]; 1.77 µM in the assay with HepG2; 1.85 µM in the assay on A-375; 1.23 µM with B16; 4.1 µM in the assay with U-251; 7.45 µM with HUVEC [4]. Besides, the Activity came to 74.26% in the assay with HUVEC [2] and 1.65% in the assay on HUVEC [3]. Further, the inhibition at 5 µM in the assay on HUVEC [5] is 65.4%. Besides, in the assay on HUVEC [6], the inhibition at 1 µM amounted to 23.7%. In addition, in the assay filed under Danio rerio, the inhibition entry is “Dose-dependent effect”.
Take `COc1cc(OC)c(-c2coc3cc(OCC=C(C)C)ccc3c2=O)cc1OC`: the IC50 in assay [1] came out at 0.68 µM; in the assay on HepG2 it was 0.28 µM; in the assay on A-375, 1.58 µM; with B16, 1.09 µM; in the assay on U-251, 3.5 µM; with HUVEC [4], 3.8 µM. In addition, the Activity is recorded as 35.36% with HUVEC [2] and 8.45% with HUVEC [3]. For the same compound, the inhibition at 5 µM with HUVEC [5] was found to be 88.3%. In addition, the inhibition at 1 µM with HUVEC [6] was 78.2%. The inhibition entry in the assay listed under Danio rerio is “Dose-dependent effect”.
In the case of `COc1ccc(-c2coc3c4c(ccc3c2=O)OC(C)(C)C=C4)c(OC)c1OC`, the IC50 (in assay [1]; with HepG2; in the assay with A-375; in the assay on B16; in the assay on U-251; in the assay with HUVEC [4]) was above 10 µM in each case.
`COc1cccc(-c2coc3c4c(ccc3c2=O)OC(C)(C)C=C4)c1F`: the IC50 (in assay [1]; with HepG2; in the assay on A-375; in the assay with B16; in the assay with U-251; with HUVEC [4]) was above 10 µM each time.
On to `COc1cc(OC)c(-c2coc3cc(OCc4cccc(Br)c4)ccc3c2=O)cc1OC`, for which the IC50 in assay [1] is 1.2 µM; with HepG2, 0.87 µM; with A-375, 1.12 µM; with B16, 4.4 µM; in the assay with U-251, above 10 µM; in the assay on HUVEC [4], above 10 µM.
Regarding `CC1(C)C=Cc2c(ccc3c(=O)c(-c4ccc(C#N)cc4)coc23)O1`, the IC50 (in assay [1]; with HepG2; with A-375; in the assay on B16; in the assay on U-251; in the assay with HUVEC [4]) was above 10 µM in each case.
As to `CC(=O)c1ccc(-c2coc3c4c(ccc3c2=O)OC(C)(C)C=C4)cc1`, the IC50 (in assay [1]; in the assay with HepG2; with A-375; in the assay on B16; in the assay with U-251; in the assay on HUVEC [4]) was above 10 µM in each case.
As for `COc1cc(OC)c(-c2coc3cc(OCc4ccccc4C)ccc3c2=O)cc1OC`, the IC50 in [1] was found to be 2.9 µM; in the assay with HepG2, 1.86 µM; in the assay on A-375 it was 1.36 µM; with B16, 2.15 µM; with U-251, 2 µM; in the assay with HUVEC [4], 4.83 µM.
For the compound `COc1cc(OC)c(-c2coc3cc(OCc4cccc(C(F)(F)F)c4)ccc3c2=O)cc1OC`, the IC50 in [1] is 3.4 µM; with HepG2, 0.61 µM; in the assay on A-375 it was 1.14 µM; in the assay on B16 it was above 10 µM; in the assay on U-251, above 10 µM; with HUVEC [4] it was above 10 µM.
Regarding `COc1cc(OC)c(-c2coc3cc(OCCN4CCOCC4)ccc3c2=O)cc1OC`, the half-inhibitory concentration (IC50) (in assay [1]; in the assay with HepG2; in the assay with A-375; in the assay on B16; in the assay on U-251; in the assay with HUVEC [4]) was above 10 µM throughout.
Take `COc1cc(OC)cc(-c2coc3c4c(ccc3c2=O)OC(C)(C)C=C4)c1`: the IC50 (in assay [1]; in the assay on HepG2; with A-375; with B16; with U-251; in the assay on HUVEC [4]) was above 10 µM each time.
Take `COc1cc(OC)c(-c2coc3cc(OCc4ccccc4F)ccc3c2=O)cc1OC`: the IC50 came to 2.9 µM in assay [1]; 1.28 µM with HepG2; 2.1 µM in the assay on A-375; 1.61 µM in the assay with B16; 2.89 µM in the assay on U-251; 4.3 µM in the assay on HUVEC [4].
For `COc1cc(OC)c(-c2coc3cc(OCc4ccccc4Br)ccc3c2=O)cc1OC`, the IC50 in assay [1] was 4.55 µM; with HepG2, 2.18 µM; with A-375, 2.85 µM; in the assay on B16 it was 8.9 µM; in the assay with U-251, above 10 µM; in the assay with HUVEC [4], above 10 µM.
Consider `COc1ccc2c(=O)c(-c3cc(OC)c(OC)cc3OC)coc2c1`, for which the IC50 is 9.17 µM in [1]; 2.04 µM in the assay on HepG2; 2.64 µM with A-375; 5.2 µM in the assay on B16; 9.4 µM in the assay with U-251; above 10 µM in the assay on HUVEC [4].
As to `COc1cc(-c2coc3c4c(ccc3c2=O)OC(C)(C)C=C4)cc(OC)c1OC`, the IC50 (in [1]; in the assay on HepG2; with A-375; in the assay on B16; with U-251; in the assay with HUVEC [4]) was above 10 µM in each case.
On to `CCOc1ccccc1-c1coc2c3c(ccc2c1=O)OC(C)(C)C=C3`, for which the IC50 (in [1]; with HepG2; in the assay with A-375; in the assay with B16; in the assay on U-251; with HUVEC [4]) was above 10 µM throughout.

In general, IC50 refers to the midpoint of a concentration-inhibition curve. High values mean weaker potency, low ones greater potency. By inhibition is commonly meant how much of the control response was suppressed.

Values taken from ChEMBL document CHEMBL3352483, “Synthesis, structure-activity relationships and biological evaluation of barbigerone analogues as anti-proliferative and anti-angiogenesis agents” (Bioorg Med Chem Lett, 2014).
